Measurements: ChEMBL document CHEMBL2034979, “Design, synthesis and antiviral activity of novel quinazolinones” (Eur J Med Chem, 2012)

Columns and labels:
[1] = Cytotoxicity against human TZM-bl cells at 10 uM after 48 hrs by MTT assay; type: cell-based
Outline: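 TZM-bl cells plated and held 18 h at 37 °C, then exposed to compounds for 48 h. MTT (5 mg/mL stock, 20 µL per well) added and incubated 3 h at 37 °C. Plates shaken 10 min at room temperature. OD550 read against a 690 nm reference. Single test concentration of 10 µM.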

[2] = system: Human immunodeficiency virus; test: Antiviral activity against HIV infected in human TZM-bl cells at 10 uM after 48 hrs by luciferase-based reporter gene assay; type: functional; details: Human immunodeficiency virus 1, TZM-bl
Outline: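 TZM-bl cells seeded at 10^4 cells/well. Next day, compounds were added at 10 µM with AZT and MK-0518 reference controls, then pseudotyped HIV-1 was added (final DMSO 2%). Plates were incubated 48 h at 37 °C in humidified CO2. Steady-Glo substrate was added, cells lysed 20 min in the dark, and luciferase luminescence was read.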

Tobacco mosaic virus [3] = test: In vivo antiviral activity against TMV assessed as viral inactivation effect at 500 ug/mL; type: functional
Tobacco mosaic virus [4] = test: In vivo antiviral activity against TMV assessed as curative effect at 500 ug/mL; type: functional
Tobacco mosaic virus [5] = test: In vivo antiviral activity against TMV assessed as protection effect at 500 ug/mL; type: functional
Tobacco mosaic virus [6] = test: In vitro antiviral activity against TMV assessed as inhibition rate at 500 ug/mL; type: functional

| SMILES | Activity [1] | inhibition at 10 µM [2] [%] | Activity (Tobacco mosaic virus [3]) [%] | Activity (Tobacco mosaic virus [4]) [%] | Activity (Tobacco mosaic virus [5]) [%] | inhibition at 500 µg/mL (Tobacco mosaic virus [6]) [%] |
| --- | --- | --- | --- | --- | --- | --- |
| COc1c(C(=O)NCc2ccc(F)cc2)ccc2nc(-c3ccc([N+](=O)[O-])cc3)n(C)c(=O)c12 | Non-toxic | -3.8 | – | – | – | – |
| Cn1c(Cc2ccc(F)cc2)nc2ccc(C(=O)NCc3ccc(F)cc3)c(O)c2c1=O | Non-toxic | 49.5 | – | – | – | – |
| CCCCc1nc2ccc(C(=O)NCc3ccc(F)cc3)c(OC)c2c(=O)n1C | Non-toxic | 19.1 | – | – | – | – |
| COc1c(C(=O)NCc2ccc(F)cc2)ccc2nc(-c3ccc(F)cc3)n(C)c(=O)c12 | Non-toxic | 27.6 | 13.3 | 8.2 | 7.4 | – |
| COc1c(C(=O)NCc2ccc(F)cc2)ccc2c1C(=O)N(C)C(c1ccccn1)N2 (centres undefined) | Non-toxic | 9.9 | 15.2 | 0 | 8.7 | 0 |
| CCCCc1nc2ccc(C(=O)NCc3ccc(F)cc3)c(O)c2c(=O)n1C | Non-toxic | 2.4 | – | – | – | – |
| COc1c(C(=O)NCc2ccc(F)cc2)ccc2c1C(=O)N(C)C(c1ccc([N+](=O)[O-])cc1)N2 (centres undefined) | Non-toxic | 64.9 | 18.9 | 15 | 20.3 | 19.5 |
| NC(=O)c1ncn([C@@H]2O[C@H](CO)[C@@H](O)[C@H]2O)n1 [RIBAVIRIN] | – | – | 34.2 | 32.7 | 39.6 | 38.5 |
| Cn1c(Cc2ccc([N+](=O)[O-])cc2)nc2ccc(C(=O)NCc3ccc(F)cc3)c(O)c2c1=O | Non-toxic | 29 | 12.7 | 13.3 | 16.8 | 18.4 |
| Cn1c(-c2ccc(F)cc2)nc2ccc(C(=O)NCc3ccc(F)cc3)c(O)c2c1=O | Non-toxic | 68.4 | – | – | – | – |
| Cn1c(-c2cccs2)nc2ccc(C(=O)NCc3ccc(F)cc3)c(O)c2c1=O | Non-toxic | 33.2 | 8.2 | 10.9 | 9.8 | 14.5 |
| COc1c(C(=O)NCc2ccc(F)cc2)ccc2nc(-c3ccco3)n(C)c(=O)c12 | Non-toxic | 1.6 | 0 | 8.9 | 11.7 | 10 |
| COc1c(C(=O)NCc2ccc(F)cc2)ccc2c1C(=O)N(C)C(Cc1ccc([N+](=O)[O-])cc1)N2 (centres undefined) | Non-toxic | -17.7 | – | – | – | – |
| COc1c(C(=O)NCc2ccc(F)cc2)ccc2c1C(=O)N(C)C(c1ccco1)N2 (centres undefined) | Non-toxic | 8.1 | 8.2 | 0 | 0 | 7.5 |
| CCCCC1Nc2ccc(C(=O)NCc3ccc(F)cc3)c(OC)c2C(=O)N1C (centres undefined) | Non-toxic | 3.2 | – | – | – | – |
| COc1c(C(=O)NCc2ccc(F)cc2)ccc2c1C(=O)N(C)C(c1cccs1)N2 (centres undefined) | Non-toxic | 17.5 | 13.7 | 0 | 5.4 | 16.3 |
| COc1c(C(=O)NCc2ccc(F)cc2)ccc2nc(Cc3ccc([N+](=O)[O-])cc3)n(C)c(=O)c12 | Non-toxic | -33.8 | 0 | 0 | 12.4 | – |
| Cc1cn([C@H]2C[C@H](N=[N+]=[N-])[C@@H](CO)O2)c(=O)[nH]c1=O [ZIDOVUDINE] | – | 98.1 | – | – | – | – |
| COc1c(C(=O)NCc2ccc(F)cc2)ccc2nc(Cc3ccc(F)cc3)n(C)c(=O)c12 | Non-toxic | -27.4 | 10.6 | 15.2 | 17.7 | 21.2 |
| Cc1nnc(C(=O)NC(C)(C)c2nc(C(=O)NCc3ccc(F)cc3)c(O)c(=O)n2C)o1 [RALTEGRAVIR] | – | 95.2 | – | – | – | – |
| Cn1c(-c2ccco2)nc2ccc(C(=O)NCc3ccc(F)cc3)c(O)c2c1=O | Non-toxic | -9.2 | – | – | – | – |
| Cn1c(-c2ccc([N+](=O)[O-])cc2)nc2ccc(C(=O)NCc3ccc(F)cc3)c(O)c2c1=O | Non-toxic | 77.5 | – | – | – | – |
| COc1c(C(=O)NCc2ccc(F)cc2)ccc2nc(-c3ccccn3)n(C)c(=O)c12 | Non-toxic | 44.6 | 29.4 | 17.6 | 19.5 | 21.3 |
| COc1c(C(=O)NCc2ccc(F)cc2)ccc2c1C(=O)N(C)C(Cc1ccc(F)cc1)N2 (centres undefined) | Non-toxic | 15.6 | – | – | – | – |
| COc1c(C(=O)NCc2ccc(F)cc2)ccc2nc(-c3cccs3)n(C)c(=O)c12 | Non-toxic | 25.1 | 20.4 | 9.4 | 12.7 | 0 |
| Cn1c(-c2ccccn2)nc2ccc(C(=O)NCc3ccc(F)cc3)c(O)c2c1=O | Non-toxic | -11 | – | – | – | – |
| COc1c(C(=O)NCc2ccc(F)cc2)ccc2c1C(=O)N(C)C(c1ccc(F)cc1)N2 (centres undefined) | Non-toxic | 31 | 30.4 | 26.3 | 28.9 | 24.2 |
